Assay outcomes from PubChem BioAssay.
T cruzi growth-1: inhibitors of T. cruzi proliferation; T. cruzi beta-gal in NIH3T3, GalScreen luminescence, 90 h; inhibition, % at 8.34 µM; 77,000 compounds, 5.9% hits; AID 624255;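 active means mean inhibition above about 93%, with at least 55% of replicates each passing it, limit read from the data, passing the limit was not always enough; inconclusive means only one of those two conditions holds; inactive means neither condition holds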
Pf Dd2 growth: blocks growth of Plasmodium falciparum Dd2 parasites | P. falciparum Dd2 growth, SYBR Green, 72 h; stronger effect = lower value | activity change, % at 10 µM | 94,000 compounds, 2.3% hits; in the data active means activity change below about -80%; inconclusive means no clear call, values can overlap the other calls
IDH1 R132H inh: inhibitors of human IDH1 R132H; IDH1 R132H reductase, diaphorase/resazurin fluorescence, 60 min; O75874; inhibition, % at 10 µM; 70,000 compounds, 0.18% hits; in the data active means inhibition above about 34%; inconclusive means no clear call, values can overlap the other calls; inactive means below about 11%;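 further: 0% = DMSO and 100% = no enzyme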
KDM4C inh: blocks human GASC-1 (KDM4C) demethylase activity; GST-KDM4C 2-372, H3K9me3 peptide, LANCE TR-FRET; inhibition, % at 12.5 µM; 96,000 compounds, 0.15% hits; AID 720574;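 active means mean replicate inhibition above about 25%, with at least 55% of replicates also reaching it, limit read from the data, passing the limit was not always enough; inconclusive means only one of those two conditions met; inactive means neither condition met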
Target sequence (Q9H3R0 2-372 limits assumed): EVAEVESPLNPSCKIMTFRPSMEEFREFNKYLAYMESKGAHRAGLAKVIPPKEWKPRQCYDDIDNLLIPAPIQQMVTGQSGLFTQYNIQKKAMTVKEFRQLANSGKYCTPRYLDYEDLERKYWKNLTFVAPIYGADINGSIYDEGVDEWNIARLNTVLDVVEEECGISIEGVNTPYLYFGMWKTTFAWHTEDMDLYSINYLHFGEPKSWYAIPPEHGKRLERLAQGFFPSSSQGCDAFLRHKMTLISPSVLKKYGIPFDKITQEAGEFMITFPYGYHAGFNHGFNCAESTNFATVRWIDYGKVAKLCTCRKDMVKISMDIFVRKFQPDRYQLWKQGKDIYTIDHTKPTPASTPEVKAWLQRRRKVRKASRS
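Assay system: GST-GASC-1 enzyme fragment 2-372 | Amount: 10 nM enzyme | Medium: HEPES buffer, pH 7.5, plus ascorbate | Reagent: H3K9me3 peptide substrate, Fe(II), 2-oxoglutarate | Doses: Single-point compound screen | Incubation: 30 min demethylation and 1 h detection at room temperature | Measured by: LANCE TR-FRET, excitation 340 nm, emissions 618 and 671 nm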
T cruzi growth-2: Trypanosoma cruzi proliferation inhibition | shares compounds with T cruzi growth-1 | T. cruzi beta-gal in NIH3T3, GalScreen luminescence, 90 h | inhibition, % at 8.35 µM | 5,600 compounds, 72% hits;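 active means mean replicate inhibition above about 95% and at least 55% of replicates individually reaching it, limit read from the data; inconclusive means only one of the two criteria is met; inactive means neither criterion is met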
T cruzi growth-3: inhibitors of T. cruzi proliferation; T. cruzi beta-gal in NIH3T3, GalScreen luminescence, 90 h; inhibition, % at 2.09 µM; 5,600 compounds, 21% hits; shares compounds with T cruzi growth-1; AID 651740;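 active means mean inhibition above about 95%, with at least 55% of replicates also reaching it, limit read from the data; inconclusive means meets just one of the two conditions; inactive means meets neither condition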;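 further: plate controls were neutral control median for no effect and positive control median for full effect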
NIH3T3 tox: NIH/3T3 (mouse) viability loss | shares compounds with T cruzi growth-1 | NIH/3T3 viability, CellTiter-Glo ATP luminescence, 90 h | cytotoxicity (signal decrease), % at 8.35 µM | 5,600 compounds, 14% hits;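 active means mean signal decrease across replicates above about 35% based on untreated-well scatter, with enough replicates individually passing, limit read from the data; inconclusive means no rule stated though some were filed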;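 further: 0% = median of neutral control wells and 100% = median of positive control wells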
NIH3T3 tox 2: NIH/3T3 (mouse) viability loss. 5,600 compounds, 56% hits. NIH/3T3 viability, CellTiter-Glo ATP luminescence, 90 h. shares compounds with T cruzi growth-1. inhibition, % at 24.9 µM. AID 651744;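 active means mean loss of cell viability signal at or above a set limit, and enough replicates individually reaching it; inconclusive means meets only the mean limit or only the replicate share; inactive means meets neither condition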;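 further: 0% = median of neutral control wells and 100% = median of positive control wells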
Starred values were filed as active, the others as inactive; ? = inconclusive; nt = not tested or not shown; ! = not confirmed by another sample. In the library only some 5.9% were active in any assay of this set; here they are far more common.

SMILES | T cruzi growth-1 | Pf Dd2 growth | IDH1 R132H inh | KDM4C inh | T cruzi growth-2 | T cruzi growth-3 | NIH3T3 tox | NIH3T3 tox 2
C[C@@H]1CCCCO[C@@H](CN(C)C(=O)Nc2ccc(C(F)(F)F)cc2)[C@@H](C)CN([C@H](C)CO)C(=O)c2cc(NC(=O)Nc3ccc(F)cc3)ccc2O1 | nt | -71 | -1 | -1 | nt | nt | nt | nt
CNC[C@@H]1OCCCC[C@@H](C)Oc2ccc(NC(=O)Nc3ccc(C(F)(F)F)cc3)cc2C(=O)N([C@@H](C)CO)C[C@@H]1C | 9 | 3 | 3 | -1 | nt | nt | nt | nt
CC(=O)Nc1nonc1-c1nc2ccccc2n1Cc1cccc2ccccc12 | nt | nt | 0 | nt | nt | nt | nt | nt
CC(C)C#Cc1ccc2c(c1)O[C@H](CN(C)Cc1ccccc1)[C@@H](C)CN([C@@H](C)CO)S2(=O)=O | 106* | -70 | 0 | 0 | 91 | 103* | -19 | 106*
OCC1(CO)COC(COc2ccccc2)=N1 | nt | nt | 0 | nt | nt | nt | nt | nt
O=C(CSc1n[nH]c(-c2ccncc2)n1)Nc1ccc(Cl)cc1Cl | nt | nt | 0 | nt | nt | nt | nt | nt
COc1ccc(-n2c(SCC(=O)N3CCOCC3)nnc2-c2ccccc2)cc1 | nt | nt | 1 | nt | nt | nt | nt | nt
C[C@H](CO)N1C[C@H](C)[C@H](CN(C)Cc2ccc(Cl)c(Cl)c2)Oc2ccc(NC(=O)CCCCCC(=O)Nc3ccccc3N)cc2C1=O | 97* | -27 | nt | -3 | 103* | 102* | 11 | 32*
C[C@@H]1CCCCO[C@H](CN(C)S(=O)(=O)c2ccc(F)cc2)[C@H](C)CN([C@@H](C)CO)C(=O)c2cc(NC(=O)Nc3ccc(F)cc3)ccc2O1 | ? | -69 | nt | -1 | 100* | 93 | -7 | -11
C=CCOC(=O)[C@H]1[C@@H]2C(=O)O[C@@H](c3ccccc3)[C@@H](c3ccccc3)N2[C@@H](c2ccc(OCCOC(=O)[C@H]3C[C@H]4C(=O)N[C@@H](Cc5ccccc5)C(=O)N4[C@H]3c3ccc(O)cc3)cc2)[C@]12C(=O)Nc1ccccc12 | nt | nt | 0 | nt | nt | nt | nt | nt
C[C@@H]1CN([C@@H](C)CO)C(=O)c2cc(NC(=O)Nc3ccc(F)cc3)ccc2O[C@@H](C)CCCCO[C@H]1CN(C)C(=O)c1ccccc1 | 68 | 54 | -1 | -1 | nt | nt | nt | nt
CNC[C@H]1OCc2cnnn2CCCC(=O)N([C@@H](C)CO)C[C@@H]1C | 9 | 17 | 2 | -2 | nt | nt | nt | nt
C[C@@H]1CN([C@H](C)CO)C(=O)c2cc(NC(=O)Nc3ccc4c(c3)OCO4)ccc2O[C@@H](C)CCCCO[C@@H]1CN(C)C(=O)C1CCCCC1 | 18 | -78 | -1 | -1 | nt | nt | nt | nt
CC(C)NC(=O)Nc1cccc2c1O[C@H](CN(C)Cc1ccc(Oc3ccccc3)cc1)[C@@H](C)CN([C@@H](C)CO)C2=O | ? | -64 | 1 | -1 | 100* | 83 | -15 | 104*
C[C@H](CO)N1C[C@H](C)[C@H](CN(C)C(=O)c2ccc3c(c2)OCO3)Oc2cc(-c3ccncc3)ccc2S1(=O)=O | 104* | -38 | 0 | 0 | 81 | 59 | 16 | 28*
COCCNC(=O)C[C@H]1CC[C@@H]2[C@H](COc3ccc(NC(C)=O)cc3C(=O)N2C)O1 | 101* | -73 | nt | 0 | 13 | -38 | 5 | 7
COc1ccccc1C#Cc1ccc2c(c1)O[C@H](CN(C)Cc1cccnc1)[C@H](C)CN([C@@H](C)CO)S2(=O)=O | nt | -32 | nt | -3 | nt | nt | nt | nt
COc1cccc(-c2ccc3c(c2)[C@H]2[C@H](CCN2C(=O)c2ccc4c(c2)OCO4)[C@H](CO)N3C)c1 | 35 | -64 | nt | -3 | nt | nt | nt | nt
CCC(=O)N1CC2(CN(C(=O)Nc3ccc(F)cc3)C2)c2c([nH]c3cc(OC)ccc23)[C@H]1CO | nt | -52 | nt | -1 | nt | nt | nt | nt
CC(C)C#Cc1ccc2c(c1)O[C@@H](CN(C)C(=O)c1cccc(F)c1)[C@@H](C)CN([C@H](C)CO)S2(=O)=O | 105* | -67 | -5 | -1 | 102* | 61 | 15 | 54*
C[C@@H]1CCCCO[C@H](CN(C)S(=O)(=O)c2ccc(F)cc2)[C@@H](C)CN([C@H](C)CO)C(=O)c2cc(NC(=O)Nc3ccc(C(F)(F)F)cc3)ccc2O1 | 103* | -71 | 1 | nt | 109* | 79 | 16 | 51*
COc1ccc(NC(=O)N2CCCCN3[C@H](C2)[C@H](c2ccc(C4=CCCCC4)cc2)[C@@H]3CO)cc1 | 110* | 4 | nt | 0 | 114* | 42 | 7 | 94*
CC(Oc1ccc(Cl)cc1Cl)C(=O)NC(=S)Nc1sc2c(c1C#N)CCCC2 (stereo unspecified) | nt | nt | 1 | nt | nt | nt | nt | nt
COc1ccc2c3c(n(C)c2c1)[C@@H](CO)NCC31CN(C(=O)c2ccc(F)cc2)C1 | nt | 69 | nt | nt | nt | nt | nt | nt
CCCN1C[C@H](C)[C@@H](OC)CN(C)C(=O)c2ccc(NC(=O)Nc3cccc(F)c3)cc2OC[C@H]1C | -62 | -52 | 1 | 1 | nt | nt | nt | nt
SMILES | T cruzi growth-1 | Pf Dd2 growth | IDH1 R132H inh | KDM4C inh | T cruzi growth-2 | T cruzi growth-3 | NIH3T3 tox | NIH3T3 tox 2
C[C@@H]1CN([C@@H](C)CO)S(=O)(=O)c2ccc(Br)cc2O[C@H]1CN(C)Cc1ccccn1 | 107*! | 19 | -3 | 0 | 89 | 17 | 5 | 53*
CCSc1ncc(Cl)c(C(=O)Nc2nnc(SCc3ccccc3F)s2)n1 | nt | nt | 0 | nt | nt | nt | nt | nt
Cc1cc(NC(=O)NCCCN2CCN(C3CCCCC3)CC2)ccc1Cl | nt | nt | 0 | nt | nt | nt | nt | nt
O=C(Nc1ccccc1F)N1CCCCN2[C@@H](CO)[C@H](c3ccc(C#Cc4cccnc4)cc3)[C@@H]2C1 | 122* | -77 | nt | 0 | 106* | 39 | 24 | 38*
COc1cccc(-c2ccc3c(c2)[C@@H]2[C@@H](CCN2C(=O)CC2CC2)[C@H](CO)N3C)c1 | 5 | -18 | nt | 2 | nt | nt | nt | nt
O=C(C[C@@H]1CC[C@@H]2[C@H](COC[C@@H](O)CN2C(=O)Nc2ccc(Cl)c(Cl)c2)O1)NCc1ccc(Cl)c(Cl)c1 | 109* | -16 | nt | 0 | 91 | 97* | 3 | 90*
COc1ccccc1-c1ccc2c(c1)O[C@H](CN(C)S(=O)(=O)c1ccc(C)cc1)[C@@H](C)CN([C@@H](C)CO)S2(=O)=O | 126* | -74 | 4 | -2 | 104* | 66 | 39* | 36*
C[C@H]1CN([C@@H](C)CO)S(=O)(=O)c2ccc(C#CC3CCCC3)cc2O[C@H]1CN(C)Cc1cccnc1 | 117* | -77 | nt | 2 | 103* | 95 | 23 | 104*
C[C@@H]1CN([C@@H](C)CO)S(=O)(=O)c2ccc(-c3ccccc3)cc2O[C@@H]1CN(C)S(=O)(=O)c1ccccc1F | 119* | -37 | -1 | -2 | 102* | 103* | 15 | 46*
COCC#Cc1ccc2c(c1)O[C@@H](CN(C)CC1CCCCC1)[C@H](C)CN([C@@H](C)CO)S2(=O)=O | ? | -54 | 0 | 2 | 103* | 90 | ? | 105*
